# Measured values from article PMC6279241 (Science signaling, 2018).
# Changes are numbered by the printed parent chain. Numbered stars: 1 amine (or outer) side, 2 acyl side, 3 side chain; on linkers, the order of the positions; unused ones are H or OH. Bridge positions count the residues as written; N and C are the ends. Square brackets hold non-standard residues; d marks the D form. Peptide text beside a SMILES is read from it. * marks the point of attachment. Leu(3R-OH,Nα-propionyl) = CCC(=O)N[C@H](C(=O)*)[C@H](O)C(C)C; X1 = CC(C)[C@@H](O[*:3])[C@H](N[*:1])C(=O)[*:2]; NMeT = CN[C@H](C(=O)O)[C@@H](C)O; dPhLac = O=C(O)[C@H](O)Cc1ccccc1; NMeA = CN[C@@H](C)C(=O)O; NMeDha = C=C(NC)C(=O)O
# Legend:
# [1] = tested on: Gαi/q(R54K); assay: Attenuation of cannabinoid receptor-evoked inhibition of forskolin-induced cAMP; type: cell-based; conditions: Neuro2A
# [2] = target: T1, Gα13(Q226L) (Homo sapiens, UniProt Q14344, Q226L); assay: SRE; type: cell-based; conditions: SRE(L) reporter
# T1 sequence (Q14344 1-377 Q226L): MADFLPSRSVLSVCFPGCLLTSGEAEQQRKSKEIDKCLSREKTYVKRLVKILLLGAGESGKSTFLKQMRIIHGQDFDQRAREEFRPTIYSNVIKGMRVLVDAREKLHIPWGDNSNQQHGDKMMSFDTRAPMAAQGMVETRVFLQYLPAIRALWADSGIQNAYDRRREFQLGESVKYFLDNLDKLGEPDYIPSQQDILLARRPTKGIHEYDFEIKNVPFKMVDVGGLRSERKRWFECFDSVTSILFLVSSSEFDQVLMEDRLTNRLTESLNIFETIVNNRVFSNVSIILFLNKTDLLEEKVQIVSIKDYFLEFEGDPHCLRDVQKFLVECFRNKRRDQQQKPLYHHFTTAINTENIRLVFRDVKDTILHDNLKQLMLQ
# Summary of the method: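 SRE(L) promoter-driven firefly luciferase transcriptional reporter activated by constitutively active Gα13. Firefly signal was normalized to co-transfected Renilla luciferase expressed from a constitutive promoter.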
# [3] = target: T2, wild type Gαq / Gβγ (Mus musculus, UniProt P21279); assay: Co-purification of endogenous Gβγ with affinity-tagged wild type Gαq; type: cell-based; conditions: FR 1 μM, 24 hours; n=3
# T2 sequence (P21279 1-359): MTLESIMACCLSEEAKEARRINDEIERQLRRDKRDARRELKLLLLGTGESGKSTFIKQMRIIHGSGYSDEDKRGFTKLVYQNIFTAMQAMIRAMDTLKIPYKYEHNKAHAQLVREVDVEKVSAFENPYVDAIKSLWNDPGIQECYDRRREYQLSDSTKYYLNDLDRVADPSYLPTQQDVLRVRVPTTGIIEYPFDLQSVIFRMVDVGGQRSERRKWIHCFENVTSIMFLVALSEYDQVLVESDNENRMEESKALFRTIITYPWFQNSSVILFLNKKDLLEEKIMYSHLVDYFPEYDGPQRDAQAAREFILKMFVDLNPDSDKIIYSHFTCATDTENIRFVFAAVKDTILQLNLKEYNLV
# Summary of the method: (§1)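 HEK293 cells were transfected with mouse Gαq, either wild type or Q209L. A FLAG-StrepII-StrepII tag flanked by Gly/Ser linkers was inserted between residues 124 and 125. After 24 h, cells got FR (1 μM) or DMSO for 24 h. They were lysed in 50 mM Tris pH 8.0, 100 mM NaCl, 5 mM EDTA, 1 mM MgCl2, 0.5% IGEPAL, ± 1 μM FR. StrepTactin then anti-FLAG purification at 4 °C. Immunoblot for FLAG and Gβ; 3 independent experiments.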
# [4] = target: T3, Gα13(Q226L) / Gβ1γ2 (Homo sapiens, UniProt Q14344, Q226L); assay: Split-luciferase complementation between Gβ1γ2 and constitutively active Gα13; type: cell-based
# T3 sequence (Q14344 1-377 Q226L): T1 sequence (Q14344 1-377 Q226L)
# Summary of the method: (§2)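 Split click beetle green luciferase in transiently transfected HEK293 cells. The N-terminal fragment sat in the helical-domain αB-αC loop of wild type or Q226L Gα13. The C-terminal fragment was fused to the N-terminus of Gβ1 (with untagged Gγ2 co-transfected) or of the LARG RGS domain. Cells were treated 18 h with test compound or DMSO, then reconstituted luciferase activity was read. Triplicate wells; 3 experiments on different days.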
# [5] = target: Gαi/q(Q204L) (Homo sapiens, UniProt P63096, H188P/K180P/K54R/Q204L/T187Y/V185I/V50I/V72L/Y69F); assay: GTP hydrolysis; type: biochemical; conditions: FR 25 μM
# Sequence of Gαi/q(Q204L) (P63096 whole entry V50I/K54R/Y69F/V72L/K180P/V185I/T187Y/H188P/Q204L): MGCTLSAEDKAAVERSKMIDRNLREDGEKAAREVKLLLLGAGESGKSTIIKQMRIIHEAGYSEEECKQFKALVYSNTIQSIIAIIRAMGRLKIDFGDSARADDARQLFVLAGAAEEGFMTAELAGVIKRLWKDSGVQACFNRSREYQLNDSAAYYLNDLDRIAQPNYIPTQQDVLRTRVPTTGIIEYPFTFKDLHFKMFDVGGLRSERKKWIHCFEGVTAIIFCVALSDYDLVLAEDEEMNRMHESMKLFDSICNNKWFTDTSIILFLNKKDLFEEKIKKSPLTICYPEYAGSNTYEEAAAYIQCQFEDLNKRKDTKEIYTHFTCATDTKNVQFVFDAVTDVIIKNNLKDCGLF
# Summary of the method: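 His-tagged Gαi/q(Q204L) was expressed in E. coli; it is Gαi1 carrying eight Gαq-type substitutions. The protein (3 μM) was in 50 mM Tris-HCl pH 8.0, 5 mM MgCl2, 1 mM EDTA, 0.5 mM DTT. Reaction started with γ32P-GTP (100 nM final, 100 Ci/mmol); protein was in >10-fold excess. FR (25 μM final) or DMSO was added partway. Aliquots were quenched in 1N formic acid and resolved on PEI-cellulose TLC. Triplicate, ≥3 days, different protein preparations.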
# [6] = tested on: OCM-1A cells; assay: Cell viability/proliferation; type: cell-based, human; conditions: even at 10 μM
# Summary of the method: (§3)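 Water-soluble tetrazolium salt (WST-8) viability assay run per the maker's protocol. Cells were grown in RPMI 1640 with 10% FBS and antibiotics at 37 °C, 5% CO2. Fold-change in viability over time was followed at increasing test compound concentrations, and EC50 was taken from concentration-response data. Mean ± SEM of 4 experiments, each in triplicate.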
# [7] = tested on: 92.1 cells; assay: Cell viability/proliferation; type: cell-based, human; conditions: read-out: EC50, inhibition of proliferation (viability)
# Summary of the method: as §3
# [8] = target: wild type Gα13 / Gβ1γ2 (Homo sapiens, UniProt Q14344); assay: Split-luciferase complementation between Gβ1γ2 and wild type Gα13; type: cell-based
# Sequence of wild type Gα13 / Gβ1γ2 (P59768 2-68): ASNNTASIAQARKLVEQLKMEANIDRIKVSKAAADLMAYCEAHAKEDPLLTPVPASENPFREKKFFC
# Sequence of wild type Gα13 / Gβ1γ2 (P62873 whole entry, further chain): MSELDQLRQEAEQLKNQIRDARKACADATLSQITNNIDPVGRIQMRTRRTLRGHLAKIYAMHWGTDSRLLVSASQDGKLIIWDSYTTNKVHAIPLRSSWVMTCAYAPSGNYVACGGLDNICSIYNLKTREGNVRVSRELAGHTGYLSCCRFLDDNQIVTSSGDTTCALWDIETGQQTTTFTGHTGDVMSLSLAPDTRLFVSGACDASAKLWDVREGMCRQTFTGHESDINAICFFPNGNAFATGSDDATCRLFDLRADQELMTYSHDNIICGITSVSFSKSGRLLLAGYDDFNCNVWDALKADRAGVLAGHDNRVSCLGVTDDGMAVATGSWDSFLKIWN
# Sequence of wild type Gα13 / Gβ1γ2 (Q14344 whole entry): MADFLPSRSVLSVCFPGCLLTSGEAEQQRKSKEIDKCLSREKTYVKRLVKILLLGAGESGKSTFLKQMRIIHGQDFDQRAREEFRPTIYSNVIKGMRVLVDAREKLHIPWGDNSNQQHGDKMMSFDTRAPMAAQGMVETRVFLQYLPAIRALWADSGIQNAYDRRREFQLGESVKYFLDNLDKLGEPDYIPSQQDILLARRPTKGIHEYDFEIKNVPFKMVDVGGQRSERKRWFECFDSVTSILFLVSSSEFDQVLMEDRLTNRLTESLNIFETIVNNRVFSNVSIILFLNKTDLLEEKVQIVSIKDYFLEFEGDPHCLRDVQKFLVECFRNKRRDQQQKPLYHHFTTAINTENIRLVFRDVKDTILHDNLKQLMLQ
# Summary of the method: as §2
# [9] = tested on: 92.1 cells; assay: RNA-Seq gene expression in FR-treated 92.1 cells; type: cell-based, human; conditions: 92.1, 100 nM FR
# [10] = tested on: Mel202 cells; assay: Immunofluorescence staining of melanocytic markers in Mel202 cells; type: cell-based, human
# Summary of the method: (§4)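 Immunofluorescence for TYR, DCT and PMEL. An equal volume of 2× fixative (PBS, 4% paraformaldehyde, 0.4% glutaraldehyde) was added to cells in growth medium for 15 min at 37 °C. Cells were permeabilized with 0.1% Triton X-100 for 5 min, blocked with 2% fish gelatin, and labelled with Alexa Fluor secondaries. The proportion of marker-positive cells was compared with Fisher's exact test. Representative of 3 experiments.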
# [11] = tested on: 92.1 cells; assay: Flow cytometry of DNA content; type: cell-based, human; conditions: 92.1, 3 days
# Summary of the method: (§5)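 Cells were treated with test compound for 3 days, then stained with propidium iodide for DNA content and run on a FACScan flow cytometer. The sub-G1 fraction gave apoptosis; S- and G2/M-phase fractions gave proliferation. Mean ± SEM of 4 experiments. t-tests were corrected with the Holm-Sidak method.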
# [12] = tested on: OCM-1A cells; assay: Quantitative RT-PCR of PRC2-regulated genes in OCM-1A cells; type: cell-based, human; conditions: qRT-PCR
# [13] = target: T4, Gαq(Q209L) (Mus musculus, UniProt P21279, Q209L); assay: SRE; type: cell-based; conditions: read-out: IC50, inhibition of transcriptional reporter driven by constitutively active Gαq; SRE(L) reporter
# T4 sequence (P21279 1-359 Q209L): T2 sequence (P21279 1-359) with Q209L
# Summary of the method: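 Firefly luciferase signal from the Gα-driven transcriptional reporter was normalized to co-transfected Renilla luciferase from a constitutive promoter.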
# [14] = tested on: Mel202 cells; assay: IP1 abundance; type: cell-based, human; conditions: Mel202, Gαq(Q209L)-driven
# Summary of the method: (§6)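 Homogeneous IP1 immunoassay (IP-One kit). Seeding was 10,000 Mel202, 20,000 92.1 or 20,000 OCM-1A cells per well. After overnight culture, cells got test compound or DMSO and were incubated until the next day. Stimulation buffer was added for 1 h, then IP1-d2 and anti-IP1 cryptate for 60 min at room temperature. IP1 was read from kit standard curves. Mean ± SEM of 4 experiments, each in triplicate.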
# [15] = tested on: Mel202 cells; assay: Cell viability/proliferation; type: cell-based, human; conditions: read-out: EC50, inhibition of proliferation (viability)
# Summary of the method: as §3
# [16] = target: Gαi/q(R54K) (Homo sapiens, UniProt P63096, H188P/K180P/T187Y/V185I/V50I/V72L/Y69F); assay: Nucleotide exchange; type: biochemical; conditions: in vitro
# Sequence of Gαi/q(R54K) (Homo sapiens, UniProt P63096, H188P/K180P/T187Y/V185I/V50I/V72L/Y69F) (P63096 whole entry V50I/Y69F/V72L/K180P/V185I/T187Y/H188P): as the sequence (P63096 whole entry V50I/K54R/Y69F/V72L/K180P/V185I/T187Y/H188P/Q204L) above, with R54K, L204Q counted along it
# [17] = target: T5, Gαq(Q209L) / Gβγ (Mus musculus, UniProt P21279, Q209L); assay: Co-purification of endogenous Gβγ with affinity-tagged constitutively active Gαq; type: cell-based; conditions: FR 1 μM, 24 hours; n=3
# T5 sequence (P21279 1-359 Q209L): T2 sequence (P21279 1-359) with Q209L
# Summary of the method: as §1
# [18] = tested on: 92.1 cells; assay: Melanocytic pigmentation of 92.1 cells; type: cell-based, human; conditions: 92.1, 3 days, vs vehicle
# Summary of the method: (§7)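 Cells were treated with test compound for 3 days, then pelleted and examined macroscopically for pigmentation against vehicle (DMSO). Representative images are from one of 3 experiments, each in triplicate.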
# [19] = tested on: OCM-1A cells; assay: Flow cytometry of DNA content; type: cell-based, human; conditions: 3 days
# Summary of the method: as §5
# [20] = tested on: 92.1 cells; assay: IP1 abundance; type: cell-based, human; conditions: 92.1, Gαq(Q209L)-driven
# Summary of the method: as §6
# [21] = tested on: 92.1 cells; assay: Immunofluorescence staining of melanocytic markers in 92.1 cells; type: cell-based, human
# Summary of the method: as §4
# [22] = tested on: Gαi/q; assay: Attenuation of cannabinoid receptor-evoked inhibition of forskolin-induced cAMP; type: cell-based; conditions: read-out: IC50, attenuation of Gαi/q-mediated inhibition of forskolin-induced cAMP accumulation; Neuro2A, cannabinoid type 1 receptors, WIN 55,212-2
# [23] = tested on: Mel202 cells; assay: Flow cytometry of DNA content; type: cell-based, human; conditions: Mel202, 3 days
# Summary of the method: as §5
# [24] = tested on: OCM-1A cells; assay: IP1 abundance; type: cell-based, human; conditions: BRAF(V600E)-driven
# Summary of the method: as §6
# [25] = target: T6, Gα13(Q226L) / LARG-RGS (Homo sapiens, UniProt Q14344, Q226L); type: cell-based; conditions: split luciferase
# T6 sequence (Q14344 1-377 Q226L): T1 sequence (Q14344 1-377 Q226L)
# Summary of the method: as §2
# [26] = tested on: OCM-1A cells; assay: Morphology; type: cell-based, human; conditions: 3 days
# Summary of the method: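 Cells were treated with test compound for 3 days and imaged by phase contrast on an inverted microscope with a 10× objective. Representative fields are from one of 3 experiments.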
# [27] = tested on: Mel202 cells; assay: Melanocytic pigmentation of Mel202 cells; type: cell-based, human; conditions: Mel202, 3 days, vs vehicle
# Summary of the method: as §7
smiles,measurement,setting,value
"C=C1C(=O)N[C@@H](C)C(=O)N(C)[C@@H](C)C(=O)N[C@@H]([C@H](OC(=O)[C@@H](NC(=O)CC)[C@H](O)C(C)C)C(C)C)C(=O)N(C)[C@@H]([C@@H](C)OC)C(=O)O[C@H](C(C)C)[C@H](NC(C)=O)C(=O)O[C@H](Cc2ccccc2)C(=O)N1C [FR, FR900359] (Ac-[X1][dPhLac][NMeDha]A[NMeA][X1](Leu(3R-OH,Nα-propionyl))[NMeT](Me); ester 1-C)",Fold less potent toward Gαi/q(R54K) than Gαi/q (cAMP signaling in cells),[1],~ 30 fold
same,IC50,"[1]; read-out: IC50, attenuation of Gαi/q(R54K)-mediated inhibition of forskolin-induced cAMP accumulation, cannabinoid type 1 receptors, WIN 55,212-2",~800 nM
same,Effect on transcriptional reporter driven by constitutively active Gα13,[2],no effect
same,Increase of association between Gβγ and affinity-tagged wild type Gαq (co-purification),[3],19 fold
same,Effect on interaction between constitutively active Gα13(Q226L) and Gβ1γ2,[4],lack of effect
same,Correction of GTP hydrolysis defect of Gαi/q(Q204L),[5],not corrected
same,Effect on proliferation,[6],no effect
same,EC50,[7],2 nM
same,Effect on interaction between wild type Gα13 and Gβ1γ2,[8],lack of effect
same,Decrease in expression of BBC3/PUMA,[9],3.5 fold
same,Decrease in expression of PMAIP1/NOXA,[9],2.5 fold
same,Decrease in expression of p21CIP1 (CDKN1A),[9],3.0 fold
same,Increase in proportion of DCT-positive cells,[10],1.6 fold
same,Increase in proportion of PMEL-positive cells,[10],3.9 fold
same,Increase in proportion of TYR-positive cells,[10],1.8 fold
same,Apoptosis (increased fraction of sub-G1/G0 cells),[11],induced
same,Cell cycle inhibition (decreased fraction of S- or G2/M-phase cells),[11],induced
same,Expression of PRC2-regulated genes,[12],unaffected
same,IC50,[13],1 nM
same,Reduction of IP1 abundance,[14],> 50 fold
same,EC50,[15],6 nM
same,Fold less potent toward Gαi/q(R54K) than Gαi/q (nucleotide exchange),[16],> 10 fold
same,Increase of association between Gβγ and affinity-tagged constitutively active Gαq (co-purification),[17],9 fold
same,Melanocytic pigmentation,[18],increased
same,Effect on cell cycle and apoptosis,[19],no effect
same,Reduction of IP1 abundance,[20],> 50 fold
same,Increase in proportion of DCT-positive cells,[21],3.5 fold
same,Increase in proportion of PMEL-positive cells,[21],6.8 fold
same,IC50,[22],25 nM
same,Apoptosis (increased fraction of sub-G1/G0 cells),[23],induced
same,Cell cycle inhibition (decreased fraction of S- or G2/M-phase cells),[23],induced
same,Reduction of IP1 abundance,[24],~ 2 fold
same,Effect on interaction between constitutively active Gα13 and RGS domain of LARG,[25],lack of effect
same,Morphological changes,[26],no effect
same,Melanocytic pigmentation,[27],increased
